In publication PMC2200097 (The Journal of Cell Biology, 1993):
Blank lines part the entries; values can stand above or below the molecule they belong to.

Columns and labels:
[1] = molecular target: peptide 300 (GGWSHW) (human)
[2] = molecular target: peptide 300 (GGWSHW) (human); assay: radioligand binding
[3] = tested on: melanoma cells; details: murine lung colonization assay; ref Tuszynski et al., 1992; cited from earlier work
[4] = molecular target: human plasma fibronectin (Homo sapiens, UniProt P02751); assay: Direct binding of [125I]fibronectin to immobilized peptides; details: solid phase assay, labeled fibronectin
Chain of human plasma fibronectin (P02751 306-608 limits assumed): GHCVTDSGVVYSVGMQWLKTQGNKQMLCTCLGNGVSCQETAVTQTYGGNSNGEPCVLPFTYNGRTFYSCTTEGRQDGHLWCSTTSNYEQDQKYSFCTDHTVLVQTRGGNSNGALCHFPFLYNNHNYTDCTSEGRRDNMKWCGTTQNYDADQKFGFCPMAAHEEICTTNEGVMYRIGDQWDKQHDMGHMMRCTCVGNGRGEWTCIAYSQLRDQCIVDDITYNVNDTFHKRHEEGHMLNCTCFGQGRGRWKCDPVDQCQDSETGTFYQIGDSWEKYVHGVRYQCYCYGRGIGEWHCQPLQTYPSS

[5] = molecular target: fibronectin (Homo sapiens, UniProt P02751); type: binding; details: for IC50 for competition of [125I]fibronectin binding to peptide GGWSHW: irrelevant proteins as inhibitors; for Inhibition of fibronectin binding to immobilized peptide GGWSHW, in words: soluble peptide or protein as inhibitor
Chain of fibronectin (P02751 306-608 limits assumed): as above
Outline: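 Wells were incubated 2 h at 25°C with [¹²⁵I]human plasma fibronectin (0.2 μg/ml final per methods; 0.5 μg/ml per legends) plus serial dilutions of soluble inhibitors. Wells were washed three times with DPBS, cut out and counted. Duplicates; percent of specific binding without inhibitor.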

[6] = molecular target: peptide GGWSHW (Homo sapiens, UniProt P07996); type: binding; details: detection with antibody 191; wells coated with 50 μg/ml GGWSHW
Outline: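 Peptide GGWSHW (50 μg/ml) was coated on microtiter wells and blocked with 1% BSA. Wells were incubated with graded concentrations of unlabeled intact fibronectin, the 30-kD proteolytic gelatin-binding domain or the 120-kD proteolytic cell-binding fragment. After washing, bound protein was detected sequentially with 5 μg/ml monoclonal antibody 191 and ¹²⁵I-goat anti-IgG, then counted. Values are mean ± SD of duplicates.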

[7] = molecular target: human plasma fibronectin (human); assay: radioligand binding

Molecule: CSTSCG
Inhibition of metastasis of melanoma cells, in words [3]: inhibit

Molecule: CSVTCG
Inhibition of metastasis of melanoma cells, in words [3]: inhibit

Molecule: GGWGPW [compound 318]
Fibronectin binding to immobilized peptide, in words [4]: inactive

Molecule: fibronectin
Inhibition of fibronectin binding to immobilized peptide GGWSHW, in words [5]: competed
Half saturation of binding to immobilized peptide GGWSHW [6]: 0.7 µg/mL

Molecule: peptide 340 (AAWSHW)
IC50 [7]: > 300 µM

Molecule: thrombospondin: human platelet thrombospondin, extracellular matrix glycoprotein
Inhibition of fibronectin binding to immobilized peptide GGWSHW, in words [5]: competed

B1: ovalbumin: irrelevant control protein (protein)
chain: MGSIGAASMEFCFDVFKELKVHHANENIFYCPIAIMSALAMVYLGAKDSTRTQINKVVRFDKLPGFGDSIEAQCGTSVNVHSSLRDILNQITKPNDVYSFSLASRLYAEERYPILPEYLQCVKELYRGGLEPINFQTAADQARELINSWVESQTNGIIRNVLQPSSVDSQTAMVLVNAIVFKGLWEKAFKDEDTQAMPFRVTEQESKPVQMMYQIGLFRVASMASEKMKILELPFASGTMSMLVLLPDEVSGLEQLESIINFEKLTEWTSSNVMEERKIKVYLPRMKMEEKYNLTSVLMAMGITDVFSSSANLSGISSAESLKISQAVHAAHAEINEAGREVVGSAEAGVDAASVSEEFRADHPFLFCIKHIATNAVLFFGRCVSP
IC50 for competition of [125I]fibronectin binding to peptide GGWSHW [5]: > 200 µg/mL

Further lines, results first:

half saturation [1]: 15 µg/mL
Molecule: 30-kD proteolytic gelatin-binding domain of fibronectin (domain or fragment)

fold less active as inhibitor than the 33-kD fragment [2]: 10 fold
Molecule: 40-kD recombinant fragment of fibronectin with the same amino terminus as the 28-kD fragment (domain or fragment)

Fibronectin binding to immobilized peptide, in words [4]: inactive
Molecule: DGWSPW (DGWCSPW) [compound 317]

IC50 for competition of [125I]fibronectin binding to peptide GGWSHW [5]: > 200 µg/mL
Molecule: fetuin: irrelevant control protein [reference compound]

IC50 for competition of [125I]fibronectin binding to peptide GGWSHW [5]: > 200 µg/mL
Molecule: transferrin: irrelevant control protein [reference compound]

IC50 [7]: > 300 µM
Molecule: GGWSHWSPWSS [peptide 256 (…)]
